Assay results from ChEMBL document CHEMBL1128440 (J Med Chem, 1995).

Columns and labels:
[1] = target: T1, Progesterone receptor (Homo sapiens) (UniProt P06401); assay: Nonspecific binding affinity against progesterone receptor was estimated relative to compound R5020
T1 sequence (whole entry): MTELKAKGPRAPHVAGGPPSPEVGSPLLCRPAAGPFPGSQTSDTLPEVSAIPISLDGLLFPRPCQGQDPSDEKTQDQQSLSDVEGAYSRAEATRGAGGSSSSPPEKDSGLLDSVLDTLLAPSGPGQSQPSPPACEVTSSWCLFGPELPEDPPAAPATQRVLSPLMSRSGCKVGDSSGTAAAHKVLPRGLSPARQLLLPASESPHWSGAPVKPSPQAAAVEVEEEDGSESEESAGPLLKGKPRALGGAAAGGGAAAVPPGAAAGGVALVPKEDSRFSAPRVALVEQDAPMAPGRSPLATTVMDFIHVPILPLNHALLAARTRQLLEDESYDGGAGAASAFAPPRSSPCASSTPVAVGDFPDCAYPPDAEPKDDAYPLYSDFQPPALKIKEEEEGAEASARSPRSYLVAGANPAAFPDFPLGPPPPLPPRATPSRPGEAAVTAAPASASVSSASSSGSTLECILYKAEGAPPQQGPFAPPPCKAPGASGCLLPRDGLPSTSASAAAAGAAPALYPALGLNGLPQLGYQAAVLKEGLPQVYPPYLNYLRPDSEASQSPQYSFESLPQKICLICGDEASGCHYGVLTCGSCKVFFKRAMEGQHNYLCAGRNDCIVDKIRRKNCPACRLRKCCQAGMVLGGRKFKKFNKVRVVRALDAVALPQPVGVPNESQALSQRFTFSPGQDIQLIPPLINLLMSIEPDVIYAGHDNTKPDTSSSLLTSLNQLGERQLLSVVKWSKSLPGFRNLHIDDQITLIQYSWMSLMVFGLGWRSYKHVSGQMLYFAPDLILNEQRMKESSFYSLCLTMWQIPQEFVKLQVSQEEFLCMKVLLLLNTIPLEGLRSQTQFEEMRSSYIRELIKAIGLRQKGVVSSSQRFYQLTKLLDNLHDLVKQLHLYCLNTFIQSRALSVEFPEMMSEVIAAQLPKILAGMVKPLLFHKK

[2] = target: T1, Progesterone receptor (Homo sapiens); assay: Relative binding affinity against progesterone receptor at 0 degree Celsius determined in a competitive radiometric binding assay (R5020=100%).
Method in brief: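 Competitive radiometric binding at 0 °C against tritium-labeled R5020 as the standard (RBA = 100). Values are the average of two experiments.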

[3] = target: T1, Progesterone receptor (Homo sapiens); assay: Binding selectivity index as the ratio of RBA value to that of NSB value.
Method in brief: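 BSI calculated as the ratio of RBA to NSB.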

CC(=O)[C@H]1CC[C@H]2[C@@H]3CCC4=CC(=O)CC[C@]4(C)[C@H]3CC[C@]12C
NSB [1]: 0.83
RBA [2]: 13
BSI [3]: 16
